Series [1] in a line: Chemical stability 0.1M Tris buffer at pH 8.1 at 1 mg/ml at room temperature assessed as ratio of Asn-containing cyclic peptides after 48 hrs by HPLC method. The note with it: read-out: Stability. The format is physicochemical. The procedure, abridged:
(§1)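 Peptide at 1.0 mg/mL (~2 mM). Buffer runs at room temperature: 0.2 M NH4OAc pH 5.0, PBS pH 7.4 or 0.1 M Tris pH 8.1. Medium runs at 37 °C in DMEM GlutaMAX-I with 10% FCS and gentamicin 160 μg/mL. Sampled at 24 and 48 h by analytical RP-HPLC. Asn/isoAsp/Asp ratio taken from peak AUC, species identified by MS and Asp reference peptides.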

Series [2] in a line: Chemical stability 0.2M NH4OAc at pH 5.0 at 1 mg/ml at room temperature assessed as ratio of Asn-containing cyclic peptides after 24 hrs by HPLC method. The format is physicochemical. The note with it: 0.2 M NH4OAc buffer, read-out: Stability. In outline:
as §1

Series [3] is described as follows: Chemical stability 0.2M NH4OAc at pH 5.0 at 1 mg/ml at room temperature assessed as ratio of Asn-containing cyclic peptides after 48 hrs by HPLC method. Type of series: physicochemical. The note with it: 0.2 M NH4OAc buffer, read-out: Stability. In outline: as §1
Series [4] is described as follows: Chemical stability PBS buffer at pH 7.4 at 1 mg/ml at room temperature assessed as ratio of Asn-containing cyclic peptides after 24 hrs by HPLC method. The format is physicochemical. The note with it: read-out: Stability. In outline: as §1
Series [5] can be described thus: Chemical stability PBS buffer at pH 7.4 at 1 mg/ml at room temperature assessed as ratio of Asn-containing cyclic peptides after 48 hrs by HPLC method. The format is physicochemical. The note with it: read-out: Stability. In outline:
as §1

The nature of series [6]: Chemical stability 0.1M Tris buffer at pH 8.1 at 1 mg/ml at room temperature assessed as ratio of Asn-containing cyclic peptides after 24 hrs by HPLC method. The format is physicochemical. The note with it: read-out: Stability. In outline:
as §1

The target of series [7] is T1, Integrin alpha-V/beta-3 (Homo sapiens) (UniProt P05106+P06756). In words: Binding affinity to integrin alphav beta3 receptor assessed as receptor-mediated cell adhesion in human A2058 cells at 10 nM to 1 uM and measured every 20 seconds for 25 hrs at 10 kHz by xCELLigence SP system based method. In outline:
(§2)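 A2058 human melanoma cells grown in RPMI 1640 with 10% FCS, 2 mM L-glutamine and penicillin/streptomycin at 37 °C, 5% CO2. Electrodes coated 20 min at 4 °C with peptide (10-fold dilutions in 0.1% gelatin/PBS), dried 5 min. Background read 30 min, then 10^4 cells/well added. Impedance recorded every 20 s for 25 h at 10 kHz, in triplicate. ΔCI at 5, 10 and 25 h, normalized to gelatin-only control (100%).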

Series [8] in a line: Chemical stability DMEM cell culture medium at pH 7.3 at 1 mg/ml at 37 degC assessed as ratio of Asn-containing cyclic peptides after 24 hrs by HPLC method. The format is physicochemical. Conditions: read-out: Stability. In outline:
as §1

Series [9] deals with T1, Integrin alpha-V/beta-3 (Homo sapiens). Kind of series: Binding affinity to integrin alphav beta3 receptor assessed as receptor-mediated cell adhesion in human A2058 cells at 10 nM to 100 nM and measured every 20 seconds for 5 to 25 hrs at 10 kHz by xCELLigence SP system based method. The procedure, abridged:
as §2

Series [10] in a line: Chemical stability DMEM cell culture medium at pH 7.3 at 1 mg/ml at 37 degC assessed as ratio of Asn-containing cyclic peptides after 48 hrs by HPLC method. The note with it: read-out: Stability. Type of series: physicochemical. The procedure, abridged:
as §1

The target in series [11] is T1, Integrin alpha-V/beta-3 (Homo sapiens). Kind of series: Binding affinity to integrin alphav beta3 receptor assessed as receptor-mediated cell adhesion in human A2058 cells at 100 nM and measured every 20 seconds for 25 hrs at 10 kHz by xCELLigence SP system based method. The procedure, abridged: as §2
Series [12] has the same target. In words: Binding affinity to integrin alphav beta3 receptor assessed as receptor-mediated cell adhesion in human A2058 cells at 10 nM to 1 uM and measured every 20 seconds for >5 hrs at 10 kHz by xCELLigence SP system based method. In outline:
as §2

Series [13] shares this target. In words: Binding affinity to integrin alphav beta3 receptor assessed as receptor-mediated cell adhesion in human A2058 cells at 1 uM and measured every 20 seconds for 5 to 25 hrs at 10 kHz by xCELLigence SP system based method. The procedure, abridged: as §2

Calls of active or inactive are those of the source. No cut-off for these calls is given here. Where a SMILES comes first, the peptide text is derived from it. Bridges are numbered along the chain shown (N, C = ends).

Consider `N=C(N)NCCC[C@@H]1NC(=O)CNC(=O)[C@H](CC(N)=O)NC(=O)[C@@H]2CCCN2C(=O)CSC[C@@H](C(N)=O)NC1=O` ({CH2CO}-PNGRC-NH2; thioether N-5), for which the remaining at 48 h, 1 mg/ml was 47% in series [1], 98% in [3] and 75% in series [5]. The remaining at 24 h, 1 mg/ml in series [2] was 100%; in series [4] it was 86%; in [6] it was 67%. The outcome in series [7] was inactive.

`N=C(N)NCCC[C@@H]1NC(=O)CNC(=O)[C@H](CC(N)=O)NC(=O)CCSC[C@@H](C(N)=O)NC1=O`: the remaining at 48 h, 1 mg/ml in [1] was 73%; in series [3], 99%; in series [5], 89%. The remaining at 24 h, 1 mg/ml in series [2] is 100%; in series [4], 94%; in [6], 86%; in [8], 0%. Besides, in [7], the result was Active.

Turning to `N=C(N)NCCC[C@@H]1NC(=O)CNC(=O)[C@H](CC(N)=O)NC(=O)[C@H](CCCCN)NC(=O)CSC[C@@H](C(N)=O)NC1=O` ({CH2CO}-KNGRC-NH2; thioether N-5), the remaining at 48 h, 1 mg/ml was found to be 15% in series [1], 90% in series [3] and 43% in series [5]. Moreover, the remaining at 24 h, 1 mg/ml in [2] was determined as 100%; in series [4] it was 58%; in series [6], 36%; in series [8], 0%. Moreover, the result in series [7] was inactive.

As for `CC(=O)N[C@H]1CSSC[C@@H](C(N)=O)NC(=O)[C@H](CCCNC(=N)N)NC(=O)CNC(=O)[C@H](CC(N)=O)NC1=O` (Ac-CNGRC-NH2; disulfide 1-5), the remaining at 48 h, 1 mg/ml in [1] was 71%; in [3] it was 100%; in series [5] it was 93%; in [10], 0%. Besides, the figures for the remaining at 24 h, 1 mg/ml in series [4], in series [6] and in [8] were 96%, 85% and 46%, respectively. The outcome in [9] was Active.

Turning to `N=C(N)NCCC[C@@H]1NC(=O)CNC(=O)[C@H](CC(N)=O)NC(=O)CSCCC(C(N)=O)NC1=O` (single isomer, unassigned), the remaining at 48 h, 1 mg/ml was 43% in series [1], 96% in series [3] and 44% in series [5]. Further, the remaining at 24 h, 1 mg/ml in [2] amounted to 100%; in [4], 64%; in series [6], 66%; in series [8], 0%. Also, in series [7], the result was inactive.

Regarding `N=C(N)NCCC[C@@H]1NC(=O)CNC(=O)[C@H](CC(N)=O)NC(=O)CSC[C@@H](C(N)=O)NC1=O` ({CH2CO}-NGRC-NH2; thioether N-4), the remaining at 48 h, 1 mg/ml is 13% in series [1], 67% in series [3] and 15% in [5]. The remaining at 24 h, 1 mg/ml in [2] was 85%; in [4], 36%; in series [6], 19%; in series [8] it was 0%. Besides, the outcome in series [11] and in [12] was Active.

For `N=C(N)NCCC[C@@H]1NC(=O)CNC(=O)[C@H](CC(N)=O)NC(=O)[C@H](CCCCN)NC(=O)CC[C@@H](C(N)=O)NC1=O` (KNGRE-NH2; lactam N-5), the remaining at 48 h, 1 mg/ml amounted to 100% in series [1], 100% in series [3], 100% in series [5] and 54% in [10]. Besides, the remaining at 24 h, 1 mg/ml in [8] was 92%. The result in [9] was Active. In series [13], the result was inactive.

For the origin of these results see ChEMBL document CHEMBL3414485, “Development of cyclic NGR peptides with thioether linkage: structure and dynamics determining deamidation and bioactivity” (J Med Chem, 2015).
